Test results reported in ChEMBL document CHEMBL1132918, “Synthesis and evaluation of tryprostatin B and demethoxyfumitremorgin C analogues” (J Med Chem, 2000).
pIC50: −log10 of the molar value.

Experiments:
[1] = system: Panel leukemia (Carcinoma cell lines); assay: Inhibitory activity against leukemia cell line; type: functional, cell-based; settings: for pIC50: Homo sapiens, Panel leukemia (Carcinoma cell lines); for Log IC50: panel leukemia (carcinoma cell lines)
CNS cell = assay: Inhibitory activity against CNS cell line; type: functional, cell-based; settings: for pIC50: Homo sapiens, CNS cell; for Log IC50: cns cell
Ovarian carcinoma cell = assay: Inhibitory activity against ovarian cell line; type: functional, cell-based; settings: for pIC50: Homo sapiens, Ovarian carcinoma cell
[2] = system: NCI-60 human tumor cell line panel (Homo sapiens); assay: Cytostatic effect in NCI-60 human tumor cell lines.; design: unit not given here
Prostate cell = assay: Inhibitory activity against prostate cell line; type: functional, cell-based; settings: for pIC50: Homo sapiens, Prostate cell
3Y1 cell line = assay: Cytotoxicity in 3Y1 cells.; type: functional, Rattus norvegicus; design: unit not given here
How it was run: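 Rat normal fibroblast 3Y1 cells grown in Dulbecco's modified MEM with 10% fetal calf serum, 5% CO2, humidified. Exponentially growing cells exposed to compounds for 24 h. Relative cell number = cell number at 24 h per initial cell number at 0 h × 100; DNA content distribution read by laser scanning cytometry.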

Colon cell = assay: Inhibitory activity against Colon cell line; type: functional, cell-based; settings: for pIC50: Homo sapiens, Colon cell; for Log IC50: colon cell
Renal cell = assay: Inhibitory activity against renal cell line; type: functional, cell-based; settings: for pIC50: Homo sapiens, Renal cell; for Log IC50: renal cell
[3] = system: NCI-60 human tumor cell line panel (Homo sapiens); assay: Mean concentration causing inhibition of cell growth in the NCI-60 human tumor cell line panel.
[4] = system: non-small-cell lung cancer cell lines (Homo sapiens); assay: Inhibitory activity against non-small-cell lung cancer cell lines; settings: for pIC50: Homo sapiens
Melanoma cell = assay: Inhibitory activity against melanoma cell line; type: functional, cell-based; settings: for pIC50: Homo sapiens, Melanoma cell; for Log IC50: melanoma cell
Breast carcinoma cell = assay: Inhibitory activity against breast cell line; type: functional, cell-based; settings: for pIC50: Homo sapiens, Breast carcinoma cell; for Log IC50: breast carcinoma cell
[5] = system: NCI-60 human tumor cell line panel (Homo sapiens); assay: Mean averaged concentration for total growth inhibition, which signifies cytostatic effect

| Structure (SMILES) | pIC50 [1] | pIC50 (CNS cell) | pIC50 (Ovarian carcinoma cell) | TGI [2] | pIC50 (Prostate cell) | LC50 (3Y1 cell line) | pIC50 (Colon cell) | pIC50 (Renal cell) | GI50 ([3]; Homo sapiens, NCI-60 panel) [µM] | pIC50 [4] | pIC50 (Melanoma cell) | pIC50 (Breast carcinoma cell) | further results |
| --- | --- | --- | --- | --- | --- | --- | --- | --- | --- | --- | --- | --- | --- |
| O=C1[C@@H]2Cc3c([nH]c4ccccc34)[C@H](c3ccccc3)N2C(=O)[C@@H]2CCCN12 | 4.86 | < 4.00 | 4.24 | >-4 | 4.07 | >-4 | 4.38 | 4.37 | 47.9 | 4.20 | 4.29 | 4.44 |  |
| COc1cc([C@H]2c3[nH]c4ccccc4c3C[C@H]3C(=O)NCC(=O)N23)cc(OC)c1O (relative stereo) | < 4.00 | < 4.00 | < 4.00 | >-4 | < 4.00 | >-4 | < 4.00 | < 4.00 | > 100 | < 4.00 | < 4.00 | < 4.00 |  |
| CC(C)=C[C@H]1c2[nH]c3ccccc3c2C[C@H]2C(=O)N3CCC[C@H]3C(=O)N21 (stereo in doubt; 3) [DEMETHOXYFUMITREMORGIN C] | 4.46 |  | 4.15 | -4.02 | 4.30 | >-4 | 4.27 |  |  | 4.28 |  |  | Log IC50 (CNS cell): -4.36; Log IC50 (Renal cell): -4.61; GI50 [3]: 43.7 µM; Log IC50 (Melanoma cell): -4.32; Log IC50 (Breast carcinoma cell): -4.43 |
| COc1cc([C@H]2c3[nH]c4ccccc4c3C[C@H]3C(=O)NCC(=O)N23)cc(OC)c1OC (relative stereo) | 4.14 | < 4.00 | < 4.00 | >-4 | < 4.00 | >-4 | < 4.00 | 4.02 | 95.5 | < 4.00 | < 4.00 | 4.03 |  |
| COc1cc([C@@H]2c3[nH]c4ccccc4c3C[C@H]3C(=O)NCC(=O)N23)cc(OC)c1O (relative stereo) | 4.42 | 4.42 | 4.18 | -4.01 | 4.15 | >-4 | 4.33 | 4.26 | 50.1 | 4.25 | 4.34 | 4.31 |  |
| O=C1[C@@H]2Cc3c([nH]c4ccccc34)[C@@H](c3ccccc3)N2C(=O)[C@@H]2CCCN12 | 4.39 | 4.21 | 4.25 | >-4 | 4.20 | >-4 | 4.34 | 4.30 | 51.3 | 4.28 | 4.30 | 4.31 |  |
| COc1cc([C@@H]2c3[nH]c4ccccc4c3C[C@H]3C(=O)N4CCC[C@H]4C(=O)N23)cc(OC)c1O | < 4.00 | < 4.00 | < 4.00 | >-4 | < 4.00 | >-4 | < 4.00 | < 4.00 | > 100 | < 4.00 | < 4.00 | < 4.00 |  |
| COc1cc(CN2C(=O)[C@@H]3CCCN3C(=O)[C@@H]2Cc2c[nH]c3ccccc23)cc(OC)c1O | 4.19 | < 4.00 | < 4.00 |  | < 4.00 | >-4 | 4.06 | < 4.00 | 91.2 | 4.06 | 4.02 | 4.02 | TGI [5]: >-4 |
| O=C1[C@H](Cc2c[nH]c3ccccc23)N(Cc2ccccc2)C(=O)[C@@H]2CCCN12 | 4.07 | < 4.00 | < 4.00 | >-4 | < 4.00 | >-4 | < 4.00 | < 4.00 | 97.7 | < 4.00 | < 4.00 | < 4.00 |  |
| O=C1[C@@H]2CCCN2C(=O)[C@H](Cc2c[nH]c3ccccc23)N1C/C=C/c1ccccc1 | 4.64 | 4.43 | 4.35 | -4.07 | 4.40 | -4.01 | 4.45 | 4.45 | 31.6 | 4.49 | 4.36 | 4.56 |  |
| COc1cc([C@H]2c3[nH]c4ccccc4c3C[C@H]3C(=O)N4CCC[C@H]4C(=O)N23)cc(OC)c1O | 4.00 | 4.48 | 4.40 | >-4.03 | 4.18 | >-4 | 4.05 | 4.35 | 53.7 | 4.39 | 4.26 | 4.33 |  |
| CC(C)=CCN1C(=O)[C@@H]2CCCN2C(=O)[C@@H]1Cc1c[nH]c2ccccc12 (stereo in doubt) | 4.21 | < 4.00 | < 4.00 | -4.01 | < 4.00 | >-4 | 4.02 | < 4.00 | 85.1 | 4.01 | < 4.00 | 4.05 |  |
| COc1cc([C@@H]2c3[nH]c4ccccc4c3C[C@H]3C(=O)NCC(=O)N23)cc(OC)c1OC (relative stereo) | 5.64 | 5.43 | 5.23 | -4.26 | 5.26 | -4.04 | 5.36 | 4.86 | 5.89 | 5.12 | 5.17 | 5.20 |  |
| CC(C)=C[C@H]1c2[nH]c3ccccc3c2C[C@H]2C(=O)N3CCC[C@H]3C(=O)N21 (stereo in doubt) [DEMETHOXYFUMITREMORGIN C] |  |  |  |  |  |  |  |  |  |  |  |  | Log IC50 [1]: -4.16; Log IC50 (CNS cell): -4; Log IC50 (Ovarian carcinoma cell; ovarian carcinoma cell): > -4; Log IC50 (Prostate cell; prostate cell): > -4; Log IC50 (Colon cell): -4.02; Log IC50 (Renal cell): > -4; GI50 [3]: 95.5 µM; Log IC50 [4]: -4.03; Log IC50 (Melanoma cell): > -4; Log IC50 (Breast carcinoma cell): > -4 |
| CC(C)C[C@@H]1c2[nH]c3ccccc3c2C[C@H]2C(=O)N3CCC[C@H]3C(=O)N12 | 4.11 | 4.07 | < 4.00 | >-4 | < 4.00 | >-4 | < 4.00 | 4.01 | 93.3 | 4.03 | < 4.00 | 4.06 |  |
| CC(C)C[C@H]1c2[nH]c3ccccc3c2C[C@H]2C(=O)N3CCC[C@H]3C(=O)N21 | 4.44 | 4.08 | 4.10 |  | 4.08 | >-4 | 4.17 | 4.13 | 70.8 | 4.11 | 4.06 | 4.20 |  |
| COc1cc(CN2C(=O)[C@@H]3CCCN3C(=O)[C@@H]2Cc2c[nH]c3ccccc23)cc(OC)c1OC | 4.88 | 4.56 | 4.39 | -4.04 | 4.24 | -4.01 | 4.52 | 4.52 | 30.9 | 4.37 | 4.54 | 4.47 |  |
| COc1cc([C@@H]2c3[nH]c4ccccc4c3C[C@H]3C(=O)N4CCC[C@H]4C(=O)N23)cc(OC)c1OC | 4.49 | 4.13 | 4.11 | -4.01 | 4.14 | >-4 | 4.13 | 4.11 | 66.1 | 4.16 | 4.06 | 4.33 |  |
| COc1cc([C@H]2c3[nH]c4ccccc4c3C[C@H]3C(=O)N4CCC[C@H]4C(=O)N23)cc(OC)c1OC | 4.19 | 4.02 | 4.14 | >-4 | 4.04 | >-4 | 4.03 | 4.02 | 87.1 | 4.15 | 4.03 | 4.01 |  |
| CC(C)=CCN1C(=O)[C@@H]2CCCN2C(=O)[C@@H]1Cc1c[nH]c2ccccc12 (stereo in doubt; 5a) |  |  |  | >-4 |  |  |  |  |  |  |  |  | Log IC50 [1]: > -4; Log IC50 (Colon cell): > -4; GI50 [3]: > 100 µM; Log IC50 [4]: > -4; Log IC50 (Breast carcinoma cell): > -4 |
